Data taken from ChEMBL document CHEMBL4321868, “Scaffold Simplification Strategy Leads to a Novel Generation of Dual Human Immunodeficiency Virus and Enterovirus-A71 Entry Inhibitors” (J Med Chem, 2020).
Activity calls are given as the source filed them. The rule behind the calls is not given here.

Columns and labels:
[1] = tested on: RD; assay: Cytotoxicity against human RD cells assessed as adverse effect on cell; format: cell-based
[2] = tested on: Human immunodeficiency virus 1; assay: Antiviral activity against HIV1 3B infected in human MT4 cells assessed as reduction in p24 production at 20 uM administered at onset of infection measured 8 hrs post-infection by ELISA; format: functional, organism-based
[3] = target: Envelope glycoprotein gp160 (Human immunodeficiency virus 1, UniProt Q6QLK5); assay: (§1) Inhibition of biotinylated-heparin binding to recombinant HIV1 3B gp120 by SPR analysis
Envelope glycoprotein gp160, sequence (Q6QLK5 whole entry): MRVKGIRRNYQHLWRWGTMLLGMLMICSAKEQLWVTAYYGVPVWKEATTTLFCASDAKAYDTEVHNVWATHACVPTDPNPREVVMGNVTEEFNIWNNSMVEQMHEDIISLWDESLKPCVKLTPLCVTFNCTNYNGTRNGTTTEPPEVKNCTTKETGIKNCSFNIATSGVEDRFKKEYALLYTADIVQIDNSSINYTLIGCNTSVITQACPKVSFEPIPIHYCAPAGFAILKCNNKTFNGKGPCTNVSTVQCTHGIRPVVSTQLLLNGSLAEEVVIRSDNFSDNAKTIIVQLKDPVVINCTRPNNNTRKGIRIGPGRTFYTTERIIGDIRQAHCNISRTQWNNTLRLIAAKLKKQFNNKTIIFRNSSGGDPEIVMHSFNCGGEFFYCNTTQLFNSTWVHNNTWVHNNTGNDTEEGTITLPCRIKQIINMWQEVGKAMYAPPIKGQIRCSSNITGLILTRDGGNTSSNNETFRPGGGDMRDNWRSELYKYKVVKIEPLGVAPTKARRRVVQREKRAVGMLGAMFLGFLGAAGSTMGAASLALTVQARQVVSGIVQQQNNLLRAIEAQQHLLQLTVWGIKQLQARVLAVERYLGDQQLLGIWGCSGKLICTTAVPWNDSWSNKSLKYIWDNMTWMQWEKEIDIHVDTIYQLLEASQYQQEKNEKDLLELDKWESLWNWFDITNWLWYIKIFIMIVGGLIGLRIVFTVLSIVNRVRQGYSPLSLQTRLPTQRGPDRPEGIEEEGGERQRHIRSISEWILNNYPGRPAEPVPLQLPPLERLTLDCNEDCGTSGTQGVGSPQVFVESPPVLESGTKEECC
Summary of the method: (§2)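 SPR at 25 °C in PBS with 5% DMSO, 0.005% Tween20, pH 7.4. Minimally biotinylated heparin captured (880 RU) on streptavidin chip. Recombinant HIV-1 IIIB gp120 (10 nM) alone or premixed with a compound concentration range injected 2 min at 10 μl/min; regenerated with 1 M NaCl/10 mM NaOH. Double-referenced; RU converted to % inhibition vs gp120 alone; nonlinear fit, three experiments.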

[4] = target: Envelope glycoprotein gp160 (Human immunodeficiency virus 1) (UniProt Q6QLK5); assay: as §1; summary of the method: as §2
Envelope glycoprotein gp160 (Human immunodeficiency virus 1), sequence (Q6QLK5 1-814): as the sequence (Q6QLK5 whole entry) above

[5] = tested on: Enterovirus A71; assay: Antiviral activity against Enterovirus A71 genotype B2 11316 infected in human RD cells assessed as reduction in virus-induced cytopathic effect preincubated for 1 day followed by viral infection and measured after 3 days by MTS/PMS method; format: functional, organism-based; details: Enterovirus A, genotype B2 11316, RD
Summary of the method: (§3)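 RD cells seeded in 96-well plates; next day serial compound dilutions plus virus at low MOI added. Incubation at 37 °C, 5% CO₂ until full CPE in untreated infected controls (3 days). CC50 from uninfected treated cells in the same setup; SI = CC50/EC50.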

[6] = tested on: Human immunodeficiency virus 2; assay: Antiviral activity against HIV-2 ROD infected in human MT4 cells assessed as reduction in virus-induced cytopathic effect preincubated for 30 mins followed by viral infection and measured after 5 days by MTS assay; details: Human immunodeficiency virus 2, ISOLATE ROD
[7] = Selectivity index, ratio of CC50 for human MT4 cells to EC50 for HIV-1 NL4.3 infected in human MT4 cells
[8] = Selectivity index, ratio of CC50 for human RD cells to EC50 for Enterovirus A71 BrCr infected in human RD cells; format: toxicity, cell-based; details: read-out: Ratio CC50/EC50; summary of the method: as §3
[9] = target: Envelope glycoprotein gp160 (Human immunodeficiency virus 1) (UniProt Q6QLK5); assay: Binding affinity to recombinant HIV1 3B gp120 by SPR analysis
[10] = Selectivity ratio of EC50 for Enterovirus A 71 BrCr infected in human RD cells to EC50 for Enterovirus A 71 genotype B2 11316 infected in human RD cells; format: functional
[11] = tested on: Enterovirus A71; assay: Antiviral activity against Enterovirus A71 genotype C4 TW/1956/05 infected in human RD cells assessed as reduction in virus-induced cytopathic effect preincubated for 1 day followed by viral infection and measured after 3 days by MTS/PMS method; format: functional, organism-based; details: Enterovirus A, genotype C4 TW/1956/05, RD; summary of the method: as §3
[12] = tested on: Enterovirus A71; assay: Antiviral activity against Enterovirus A71 genotype B5 TW/70902/08 infected in human RD cells assessed as reduction in virus-induced cytopathic effect preincubated for 1 day followed by viral infection and measured after 3 days by MTS/PMS method; format: functional, organism-based; details: Enterovirus A, genotype B5 TW/70902/08, RD; summary of the method: as §3
[13] = Selectivity ratio of EC50 for Enterovirus A 71 BrCr infected in human RD cells to EC50 for Enterovirus A 71 genotype C4 TW/1956/05 infected in human RD cells; format: functional
[14] = tested on: Enterovirus A71; assay: Antiviral activity against Enterovirus A 71 BrCr harboring VP1 S184T/P246S mutant infected in human RD cells assessed as reduction in virus-induced cytopathic effect preincubated for 1 day followed by viral infection and measured after 3 days by MTS/PMS method; format: functional, organism-based, strain BRCR
[15] = tested on: HeLa; assay: Binding affinity to capsid protein VP1 five fold axis in Enterovirus A71 genotype B2 11316 infected in human HeLa cells at 20 uM measured after 1 hr by cryo-electron microscopic analysis; format: cell-based
[16] = tested on: Enterovirus A71; assay: Antiviral activity against Enterovirus A 71 BrCr infected in human RD cells assessed as reduction in viral RNA level at 20 uM administered at onset of infection measured 8 hrs post-infection by RT-qPCR analysis relative to control; format: functional, strain BRCR; design: scale not given: the % may be the effect or the level left
[17] = tested on: Human immunodeficiency virus 1; assay: Antiviral activity against HIV1 NL4.3 infected in human MT4 cells assessed as reduction in virus-induced cytopathic effect preincubated for 30 mins followed by viral infection and measured after 5 days by MTS assay; format: functional, organism-based; details: Human immunodeficiency virus 1, NL4.3, MT4
[18] = tested on: Enterovirus A71; assay: Antiviral activity against Enterovirus A 71 BrCr infected in human RD cells assessed as reduction in viral RNA level at 20 uM treated 1 to 4 hrs post-infection and measured 8 hrs post-infection by RT-qPCR analysis; format: functional, strain BRCR; design: scale not given: the % may be the effect or the level left
Summary of the method: (§4)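 RD cells grown to confluence; compound at 20 μM in 2% FBS medium added 1 h before or 1, 2, 4 h after EV-A71 BrCr infection (MOI 1). Pirodavir 20 μM as entry-inhibitor reference; infected untreated cells as controls. At 8 h post-infection, intracellular RNA isolated and viral RNA quantified by RT-qPCR.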

[19] = tested on: RD; assay: Cytotoxicity against human RD cells assessed as induction of cell morphological changes; format: cell-based
[20] = tested on: Enterovirus A71; assay: Antiviral activity against Enterovirus A71 genotype C2 H08300 461812 infected in human RD cells assessed as reduction in virus-induced cytopathic effect preincubated for 1 day followed by viral infection and measured after 3 days by MTS/PMS method; format: functional, organism-based; details: Enterovirus A, genotype C2 H08300 461812, RD; summary of the method: as §3
[21] = tested on: Enterovirus A71; assay: Antiviral activity against Enterovirus A 71 BrCr infected in human RD cells assessed as reduction in viral RNA level at 20 uM preincubated for 1 hr followed by viral infection and measured 8 hrs post-infection by RT-qPCR analysis relative to control; format: functional, strain BRCR; design: scale not given: the % may be the effect or the level left; summary of the method: as §4
[22] = Cytotoxicity against human MT4 cells assessed as reduction in cell viability measured after 5 days by MTS/PES assay; format: cell-based
Summary of the method: (§5)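 MT-4 cells (RPMI-1640, 10% FCS, 1% L-glutamine) pre-incubated 30 min at 37 °C with compound, then infected with HIV-1 NL4.3 or HIV-2 ROD according to stock TCID50. After 5 days, CPE scored microscopically and viability read by MTS/PES at A490 to derive EC50; cytotoxicity measured by MTS/PES at 5 days in the same cells. SI = CC50/EC50. Mean ± S.D. of at least 3 experiments.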

[23] = tested on: Human immunodeficiency virus 1; assay: Antiviral activity against HIV1 3B infected in human MT4 cells assessed as reduction in p24 production at 20 uM incubated for 1 hr prior to viral infection followed by compound washout and measured 8 hrs post-infection by ELISA; format: functional, organism-based
[24] = tested on: Enterovirus A71; assay: Antiviral activity against Enterovirus A 71 BrCr harboring VP1 S184T mutant infected in human RD cells assessed as reduction in virus-induced cytopathic effect preincubated for 1 day followed by viral infection and measured after 3 days by MTS/PMS method; format: functional, organism-based, strain BRCR
[25] = tested on: Enterovirus A71; assay: Antiviral activity against Enterovirus A 71 BrCr harboring VP1 P246S mutant infected in human RD cells assessed as reduction in virus-induced cytopathic effect preincubated for 1 day followed by viral infection and measured after 3 days by MTS/PMS method; format: functional, organism-based, strain BRCR
[26] = tested on: Enterovirus A71; assay: Antiviral activity against Enterovirus A 71 BrCr infected in human RD cells assessed as reduction in virus-induced cytopathic effect preincubated for 1 day followed by viral infection and measured after 3 days by MTS/PMS method; format: functional, organism-based; details: strain BRCR
Summary of the method: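 RD cells seeded in 96-well plates; next day serial compound dilutions plus virus at low MOI added. Incubation at 37 °C, 5% CO₂ until full CPE in untreated infected controls (3 days). Viability read by MTS/PMS; EC50 as 50% inhibition of virus-induced death from dose-response curves. CC50 from uninfected treated cells in the same setup; SI = CC50/EC50.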

[27] = Selectivity index, ratio of CC50 for human MT4 cells to EC50 for HIV1 NL4.3 infected in human MT4 cells; format: toxicity, cell-based; details: read-out: Ratio CC50/EC50; summary of the method: as §5

O=C(CCC(CCC(=O)NC(Cc1c(-c2cc(C(=O)O)cc(C(=O)O)c2)[nH]c2ccccc12)C(=O)O)(CCC(=O)NC(Cc1c(-c2cc(C(=O)O)cc(C(=O)O)c2)[nH]c2ccccc12)C(=O)O)[N+](=O)[O-])NC(Cc1c(-c2cc(C(=O)O)cc(C(=O)O)c2)[nH]c2ccccc12)C(=O)O (stereo not drawn)
Activity [1]: Non-Toxic | Activity [2]: Active | IC50 [3]: 982 nM | inhibition [4]: Dose-dependent effect | EC50 [5]: 179 nM | EC50 [6]: 630 nM | selectivity ratio [7]: > 370 | selectivity ratio [8]: > 203 | Activity [9]: Dose-dependent effect | Ratio EC50 [10]: 2 | EC50 [11]: 38 nM | EC50 [12]: 81 nM | Ratio EC50 [13]: 9 | EC50 [14]: 2180 nM | Activity [15]: Active | Activity [16]: 100% | EC50 [17]: 270 nM | Activity [18]: 0% | Activity [19]: Non-Toxic | EC50 [20]: 57 nM | Activity [21]: 100% | CC50 at 120 h [22]: > 100000 nM | Activity [23]: Active | EC50 [24]: 2350 nM | EC50 [25]: 1960 nM | EC50 [26]: 350 nM | EC90 [26]: 550 nM | selectivity ratio [27]: > 370
